Measured values published in the M2OR odorant receptor database.

How the values were obtained:
Details in all cases: stereoisomer not certain
OR5B17 (Homo sapiens) = molecular target: T1, OR5B17 (Homo sapiens) (UniProt Q8NGF7)
T1 sequence (whole entry): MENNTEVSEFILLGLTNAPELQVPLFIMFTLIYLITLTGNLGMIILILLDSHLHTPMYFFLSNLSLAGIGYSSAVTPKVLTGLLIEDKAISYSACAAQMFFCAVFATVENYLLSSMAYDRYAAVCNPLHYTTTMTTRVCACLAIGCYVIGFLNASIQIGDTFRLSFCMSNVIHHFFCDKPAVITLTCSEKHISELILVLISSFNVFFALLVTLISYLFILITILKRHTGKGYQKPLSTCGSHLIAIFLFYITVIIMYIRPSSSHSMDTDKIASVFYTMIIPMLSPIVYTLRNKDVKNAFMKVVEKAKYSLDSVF
In short: (§1)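 Whether a receptor–molecule pair is responsive (active) rests on the original authors' judgment that its measured signal was statistically different from baseline. Pairs without that judgment are non-responsive (inactive). Sources used varied assay methods, commonly transient luciferase assays in mammalian cell lines.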

OR5B2 (Homo sapiens) = OR5B2 (Homo sapiens) (UniProt Q96R09)
In short: as §1

OR5B2 E6D = test system: OR5B2 E6D
In short: as §1

OR5B21 (Homo sapiens) = OR5B21 (Homo sapiens) (UniProt A6NL26)
In short: as §1

OR5B3 (Homo sapiens) = OR5B3 (Homo sapiens) (UniProt Q8NH48)
In short: as §1

OR5B3 I198V G247A = test system: OR5B3 I198V G247A
In short: as §1

OR5BC C141R = test system: OR5BC C141R
In short: as §1

OR5BH L80I I85M = test system: OR5BH L80I I85M
In short: as §1

OR5BH L80I = test system: OR5BH L80I
In short: as §1

OR5C1 (Homo sapiens) = OR5C1 (Homo sapiens) (UniProt Q8NGR4)
In short: as §1

Measured: odorant receptor agonist call;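 note: active if original authors judged signal statistically different from baseline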

Sequence of OR5B2 (Homo sapiens) (Q96R09 whole entry): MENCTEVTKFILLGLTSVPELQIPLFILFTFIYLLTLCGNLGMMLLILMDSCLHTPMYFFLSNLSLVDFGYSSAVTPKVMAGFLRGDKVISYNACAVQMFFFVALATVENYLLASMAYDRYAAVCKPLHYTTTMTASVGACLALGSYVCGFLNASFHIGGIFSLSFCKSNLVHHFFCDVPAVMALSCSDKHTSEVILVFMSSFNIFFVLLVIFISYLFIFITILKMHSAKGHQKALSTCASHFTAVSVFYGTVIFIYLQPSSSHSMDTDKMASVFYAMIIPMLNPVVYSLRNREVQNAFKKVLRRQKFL
Sequence of OR5B21 (Homo sapiens) (A6NL26 whole entry): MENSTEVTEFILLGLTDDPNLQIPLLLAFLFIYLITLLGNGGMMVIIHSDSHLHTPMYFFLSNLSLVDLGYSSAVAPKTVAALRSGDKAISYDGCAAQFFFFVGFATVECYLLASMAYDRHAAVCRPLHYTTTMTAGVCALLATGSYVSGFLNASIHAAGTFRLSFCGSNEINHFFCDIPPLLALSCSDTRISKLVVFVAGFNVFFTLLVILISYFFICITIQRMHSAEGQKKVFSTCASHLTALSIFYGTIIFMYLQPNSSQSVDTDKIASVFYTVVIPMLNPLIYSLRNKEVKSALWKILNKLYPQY
Sequence of OR5C1 (Homo sapiens) (Q8NGR4 whole entry): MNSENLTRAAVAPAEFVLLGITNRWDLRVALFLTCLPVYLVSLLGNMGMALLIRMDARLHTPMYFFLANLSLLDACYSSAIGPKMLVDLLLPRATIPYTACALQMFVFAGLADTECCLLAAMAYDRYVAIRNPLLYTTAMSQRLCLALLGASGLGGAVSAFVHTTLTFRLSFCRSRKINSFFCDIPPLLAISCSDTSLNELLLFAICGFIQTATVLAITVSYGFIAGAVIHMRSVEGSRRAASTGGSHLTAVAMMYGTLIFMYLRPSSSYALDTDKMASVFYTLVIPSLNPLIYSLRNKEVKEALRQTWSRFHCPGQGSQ
Sequence of OR5B3 (Homo sapiens) (Q8NH48 whole entry): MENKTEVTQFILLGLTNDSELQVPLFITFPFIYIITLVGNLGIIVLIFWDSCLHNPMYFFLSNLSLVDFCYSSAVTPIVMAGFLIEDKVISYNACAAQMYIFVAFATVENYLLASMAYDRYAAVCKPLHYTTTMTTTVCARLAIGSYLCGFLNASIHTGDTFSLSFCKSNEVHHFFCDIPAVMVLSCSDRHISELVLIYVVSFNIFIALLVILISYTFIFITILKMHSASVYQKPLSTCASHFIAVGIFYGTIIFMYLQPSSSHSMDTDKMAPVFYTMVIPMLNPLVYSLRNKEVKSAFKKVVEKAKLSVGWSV
Sequence of OR5BC C141R (as listed by the source, stated change not applied): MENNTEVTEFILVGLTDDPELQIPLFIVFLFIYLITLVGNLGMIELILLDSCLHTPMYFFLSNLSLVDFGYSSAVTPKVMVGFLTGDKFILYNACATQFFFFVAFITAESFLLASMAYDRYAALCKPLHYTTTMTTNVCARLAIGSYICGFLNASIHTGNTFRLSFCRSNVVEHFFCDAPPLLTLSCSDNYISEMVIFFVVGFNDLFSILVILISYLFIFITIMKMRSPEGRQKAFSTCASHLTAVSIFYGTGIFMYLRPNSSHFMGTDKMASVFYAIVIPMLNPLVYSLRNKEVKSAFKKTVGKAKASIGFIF
Sequence of OR5BH L80I (as listed by the source, stated change not applied): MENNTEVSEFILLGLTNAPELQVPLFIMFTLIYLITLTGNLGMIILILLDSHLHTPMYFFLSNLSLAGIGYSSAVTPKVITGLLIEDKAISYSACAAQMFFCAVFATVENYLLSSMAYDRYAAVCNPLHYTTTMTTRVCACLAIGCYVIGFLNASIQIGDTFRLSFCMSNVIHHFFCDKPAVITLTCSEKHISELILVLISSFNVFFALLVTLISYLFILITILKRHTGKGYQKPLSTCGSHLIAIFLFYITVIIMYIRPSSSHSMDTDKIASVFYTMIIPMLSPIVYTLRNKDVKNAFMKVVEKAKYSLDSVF
Sequence of OR5B2 E6D (as listed by the source): as the sequence (Q96R09 whole entry) above, with E6D counted along it

O=Cc1ccccc1
inactive: OR5B17 (Homo sapiens)

C=CCc1ccc(OC)cc1
inactive: OR5B17 (Homo sapiens)

C=CCOC(=O)Cc1ccccc1
inactive: all assays above

O=CC=Cc1ccccc1
inactive: OR5B17 (Homo sapiens)

Cc1c([N+](=O)[O-])c(C)c([N+](=O)[O-])c(C(C)(C)C)c1[N+](=O)[O-]
inactive: OR5B17 (Homo sapiens) | OR5B2 (Homo sapiens) | OR5B21 (Homo sapiens) | OR5B3 (Homo sapiens) | OR5C1 (Homo sapiens)
